Measurements taken from ChEMBL document CHEMBL1125433, “Exploration of N-phosphonoalkyl-, N-phosphonoalkenyl-, and N-(phosphonoalkyl)phenyl-spaced alpha-amino acids as competitive N-methyl-D-aspartic acid antagonists” (J Med Chem, 1992).

How the values were obtained:
[1] = target: T1, Glutamate NMDA receptor (Rattus norvegicus) (UniProt P35439+Q00959+Q00960+Q00961+Q62645+Q8VHN2+Q9R1M7); test: Displacement of [3H]CPP from N-methyl-D-aspartate glutamate receptor of rat cortical membranes; assay type: cell membranes; set-up: concentration or dose not given beside the values; settings: Membrane, concentration not given here
Outline: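 Membranes were crude synaptic membranes from whole brain, minus cerebellum and brainstem, of male Long-Evans rats. They were treated with 0.01% Triton X-100 (37 °C, 30 min) and washed in 50 mM Tris-HCl pH 7.6. Membranes (200-400 µg protein/mL) were incubated with 10 nM [3H]CPP for 15 min at 23 °C, in triplicate. Bound ligand was separated by centrifugation and counted by scintillation. IC50 was fitted by nonlinear least squares from four or more concentrations.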

[2] = species: Rattus norvegicus; test: In vitro antagonist activity by its ability to inhibit glutamate-induced accumulation of [45Ca2+]- in cultured rat cortical neurons.; assay type: functional
Outline: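 Cortical neurons came from E18 Sprague-Dawley rat fetuses and were used 14-16 days after plating. Cells were held in Mg-free HBSS with 1.4 mM CaCl2, pH 7.4, at 37 °C and 5% CO2. They were exposed for 30 min to 100 µM L-glutamate (final) plus 45Ca2+ (2 µCi/mL) with test agent, then washed with saline, lysed in water and beta-counted. Baseline uptake without glutamate was subtracted. IC50 came from at least four half-log concentrations, with at least six replicates each.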

[3] = target: Glutamate NMDA receptor; test: Inhibitory activity evaluated by its ability to displace [3H]CPP from N-methyl-D-aspartate glutamate receptor in rat cortical membranes at 10E-4 concentration of the compound; assay type: cell membranes
Outline: (§1)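 Rat forebrain crude synaptic membranes were pretreated with Triton X-100 and washed in 50 mM Tris-HCl pH 7.6. Membranes (200-400 µg protein/mL) were incubated with 10 nM [3H]CPP and test agent for 15 min at 23 °C, in triplicate. Pellets were collected by centrifugation and counted. Percent inhibition = (T−S)/T×100, where T and S are specific binding without and with test agent.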

[4] = target: T1, Glutamate NMDA receptor (Rattus norvegicus); test: Inhibitory activity evaluated by its ability to displace [3H]CPP from NMDA receptor in rat cortical membranes at 10E-4 concentration of the compound; assay type: cell membranes; outline: as §1
[5] = target: Glutamate NMDA receptor; test: Inhibitory activity evaluated by its ability to displace [3H]CPP from rat cortical membrane N-methyl-D-aspartate glutamate receptor at 10E-5 concentration of the compound
Outline: (§2)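 Crude synaptic membranes from whole brain minus cerebellum and brainstem of male Long-Evans rats, treated with 0.01% Triton X-100 at 37 °C for 30 min and washed. Membranes (200-400 µg protein/mL) were incubated with 10 nM [3H]CPP in 50 mM Tris-HCl pH 7.6 for 15 min at 23 °C in triplicate. Bound ligand was separated by centrifugation and counted by liquid scintillation. Inhibition of specific binding was calculated as ((T−S)/T)×100.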

[6] = target: Glutamate NMDA receptor; test: Inhibitory activity evaluated by its ability to displace [3H]CPP from N-methyl-D-aspartate glutamate receptor in rat cortical membranes at 10E-5 concentration of the compound; assay type: cell membranes; outline: as §1
[7] = target: Glutamate NMDA receptor; test: Inhibitory activity evaluated by its ability to displace [3H]CPP from rat cortical membrane receptor at 10E-5 concentration of the compound; outline: as §2

| inhibition [1] | IC50 [2] | Structure (SMILES) | other results |
| --- | --- | --- | --- |
| 60% |  | O=C(O)CNCCSCP(=O)(O)O |  |
|  | 144 µM | O=C(O)CNCCc1cccc(CP(=O)(O)O)c1 | IC50 [3]: 13.7 µM |
|  | 40 µM | O=C(O)CNCc1cccc(CP(=O)(O)O)c1 | IC50 [7]: 2.4 µM |
| 4% |  | O=C(O)CNCC[S+]([O-])CP(=O)(O)O (stereo unspecified) |  |
| 5% |  | O=C(O)CNc1cccc(CCCP(=O)(O)O)c1 |  |
| 0% |  | O=C(O)CNc1cccc(CCP(=O)(O)O)c1 |  |
|  | 59 µM | O=C(O)CNCc1ccc(CP(=O)(O)O)cc1 | IC50 [7]: 2.3 µM |

More lines, now with the values behind:

| Structure (SMILES) | inhibition [1] | IC50 [2] | other results |
| --- | --- | --- | --- |
| O=C(O)CNCCP(=O)(O)O | 14% |  |  |
| O=C(O)CNCc1ccccc1CP(=O)(O)O |  |  | inhibition [4]: 21% |
| O=C(O)CNCC/C=C\P(=O)(O)O |  | 36 µM | IC50 [5]: 2.25 µM |
| O=C(O)CNCCCP(=O)(O)O | 3% |  |  |
| O=C(O)CNc1ccccc1CCP(=O)(O)O |  |  | inhibition [4]: 0% |
| N/C(=N\CC(=O)O)c1cccc(CP(=O)(O)O)c1 |  | 137 µM | IC50 [6]: 18 µM |
| O=C(O)CNc1ccccc1C(=O)O |  | > 250 µM |  |
| CC(NC/C=C\CP(=O)(O)O)C(=O)O (stereo unspecified) |  |  | IC50 [5]: 42.4 µM |
| NC(CCCP(=O)(O)O)C(=O)O (stereo unspecified) |  | 6.1 µM |  |
| O=C(O)CNc1cccc(/C=C/CP(=O)(O)O)c1 | 13% |  |  |
| CC(C)C(NCc1cccc(CP(=O)(O)O)c1)C(=O)O (stereo unspecified) | 0% |  |  |
| O=C(O)C1CN(CP(=O)(O)O)CCN1 (stereo unspecified) |  | 5.2 µM | IC50 [7]: 0.065 µM |
| O=C(O)CNCc1cccc(P(=O)(O)O)c1 |  |  | inhibition [4]: 21% |
| NC(CCCCCP(=O)(O)O)C(=O)O (stereo unspecified) [AP-7] |  | 30 µM |  |
| CC(NCc1cccc(CP(=O)(O)O)c1)C(=O)O (stereo unspecified) | 31% |  |  |
| O=C(O)CNCCCCP(=O)(O)O | 17% |  |  |
| O=C(O)CNc1ccccc1/C=C/P(=O)(O)O | 9% |  |  |
| O=C(O)CNC/C=C/CP(=O)(O)O |  | 16.7 µM | IC50 [7]: 1 µM |
| O=C(O)C1CN(CCCP(=O)(O)O)CCN1 (stereo unspecified) |  | 2.4 µM |  |
| CC(NCc1ccccc1CP(=O)(O)O)C(=O)O (stereo unspecified) | 4% |  |  |
| O=C(O)CNc1ccccc1P(=O)(O)O | 27% |  |  |
| O=C(O)CNc1ccccc1CP(=O)(O)O | 48% |  |  |
